How the values were obtained:
[1] = molecular target: T1, Alpha-2A adrenergic receptor (Homo sapiens) (UniProt P08913); assay: Antagonistic activity as [35S]GTP gamma-S binding at alpha-2a adrenergic receptor expressed in CHO cells; format: functional, cell-based
T1 sequence (whole entry): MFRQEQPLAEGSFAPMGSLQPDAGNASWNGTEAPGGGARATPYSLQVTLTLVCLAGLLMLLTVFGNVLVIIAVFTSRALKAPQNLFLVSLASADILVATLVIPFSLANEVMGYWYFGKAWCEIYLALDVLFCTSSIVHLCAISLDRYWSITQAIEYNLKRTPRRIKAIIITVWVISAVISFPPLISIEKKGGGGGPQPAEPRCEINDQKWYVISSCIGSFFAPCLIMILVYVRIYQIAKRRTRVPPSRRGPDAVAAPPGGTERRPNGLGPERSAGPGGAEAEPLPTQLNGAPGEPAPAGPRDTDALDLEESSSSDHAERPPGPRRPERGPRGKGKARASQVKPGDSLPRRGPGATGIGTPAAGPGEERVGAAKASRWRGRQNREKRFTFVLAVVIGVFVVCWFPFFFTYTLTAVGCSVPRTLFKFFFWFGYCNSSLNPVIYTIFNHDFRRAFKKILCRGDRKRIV
In short: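 Membranes (40 μg/mL) from CHO cells stably expressing human α2A receptor, preincubated 30 min at room temperature with drug in 20 mM HEPES pH 7.4, 100 mM NaCl, 3 μM GDP, 3 mM MgCl2; 0.2 nM [35S]GTPγS added, 60 min room temperature, NA 10 μM as agonist. Nonspecific: 10 μM GTPγS. Filtration, scintillation counting; pKB from IC50 corrected for agonist concentration/EC50.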

[2] = molecular target: Norepinephrine transporter (Rattus norvegicus, UniProt Q9WTR4); assay: In vitro binding affinity was determined against NA (noradrenaline) reuptake site of rat in presence of [3H]nisoxetine radioligand
[3] = molecular target: Sodium-dependent serotonin transporter (Rattus norvegicus, UniProt P31652); assay: In vitro binding affinity was determined against serotonin reuptake site of rat in presence of [3H]paroxetine radioligand
[4] = molecular target: T2, Adrenergic receptor alpha-1 (Rattus norvegicus, UniProt P15823+P23944+P43140); assay: In vitro binding affinity against alpha-1 adrenergic receptor of rat in presence of [3H]-prazosin radioligand; format: protein assay
T2 sequence (P15823 whole entry): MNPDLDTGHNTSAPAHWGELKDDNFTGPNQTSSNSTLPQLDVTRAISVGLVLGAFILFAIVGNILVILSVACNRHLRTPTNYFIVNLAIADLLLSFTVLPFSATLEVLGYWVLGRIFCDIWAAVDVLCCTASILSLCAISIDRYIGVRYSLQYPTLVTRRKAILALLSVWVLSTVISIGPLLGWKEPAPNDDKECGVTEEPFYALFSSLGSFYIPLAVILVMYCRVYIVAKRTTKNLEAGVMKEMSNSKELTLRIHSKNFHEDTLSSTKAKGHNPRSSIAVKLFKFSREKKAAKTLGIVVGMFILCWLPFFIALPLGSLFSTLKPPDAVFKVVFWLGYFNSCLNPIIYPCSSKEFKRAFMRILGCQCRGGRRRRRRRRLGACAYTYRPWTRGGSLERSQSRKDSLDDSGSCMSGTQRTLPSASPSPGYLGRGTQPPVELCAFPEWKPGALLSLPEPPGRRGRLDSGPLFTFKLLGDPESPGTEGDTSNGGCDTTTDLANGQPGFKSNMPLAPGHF
T2 sequence (P23944 whole entry): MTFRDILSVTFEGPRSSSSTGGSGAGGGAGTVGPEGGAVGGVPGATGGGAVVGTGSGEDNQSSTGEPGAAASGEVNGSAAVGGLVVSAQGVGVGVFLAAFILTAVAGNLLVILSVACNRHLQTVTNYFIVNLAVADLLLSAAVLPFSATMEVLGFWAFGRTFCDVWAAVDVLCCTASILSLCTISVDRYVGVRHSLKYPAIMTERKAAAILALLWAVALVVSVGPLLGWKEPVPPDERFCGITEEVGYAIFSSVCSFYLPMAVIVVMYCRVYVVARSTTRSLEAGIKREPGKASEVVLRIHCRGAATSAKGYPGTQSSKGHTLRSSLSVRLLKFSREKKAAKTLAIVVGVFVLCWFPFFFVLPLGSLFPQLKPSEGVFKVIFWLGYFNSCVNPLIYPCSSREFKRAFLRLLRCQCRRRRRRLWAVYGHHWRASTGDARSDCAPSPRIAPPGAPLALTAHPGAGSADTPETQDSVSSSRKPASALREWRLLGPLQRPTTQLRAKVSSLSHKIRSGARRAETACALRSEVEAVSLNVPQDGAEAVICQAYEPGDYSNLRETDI
T2 sequence (P43140 whole entry): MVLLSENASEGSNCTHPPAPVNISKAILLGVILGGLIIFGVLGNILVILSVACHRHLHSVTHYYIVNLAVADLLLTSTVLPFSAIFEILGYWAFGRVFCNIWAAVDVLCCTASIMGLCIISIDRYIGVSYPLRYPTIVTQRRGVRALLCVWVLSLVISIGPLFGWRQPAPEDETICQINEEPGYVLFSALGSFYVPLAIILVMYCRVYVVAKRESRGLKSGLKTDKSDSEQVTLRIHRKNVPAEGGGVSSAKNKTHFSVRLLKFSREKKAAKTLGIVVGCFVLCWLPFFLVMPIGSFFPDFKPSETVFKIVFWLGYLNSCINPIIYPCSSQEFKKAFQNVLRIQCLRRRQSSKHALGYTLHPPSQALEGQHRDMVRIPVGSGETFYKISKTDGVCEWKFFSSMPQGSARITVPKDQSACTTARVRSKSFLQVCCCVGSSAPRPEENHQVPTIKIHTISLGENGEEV

[5] = molecular target: T3, Adrenergic receptor alpha-2 (Rattus norvegicus, UniProt P22086+P19328+P22909); assay: In vitro binding affinity against alpha-2 adrenergic receptor of rat in presence of [3H]-RX 821002 radioligand; format: protein assay
T3 sequence (P22086 whole entry): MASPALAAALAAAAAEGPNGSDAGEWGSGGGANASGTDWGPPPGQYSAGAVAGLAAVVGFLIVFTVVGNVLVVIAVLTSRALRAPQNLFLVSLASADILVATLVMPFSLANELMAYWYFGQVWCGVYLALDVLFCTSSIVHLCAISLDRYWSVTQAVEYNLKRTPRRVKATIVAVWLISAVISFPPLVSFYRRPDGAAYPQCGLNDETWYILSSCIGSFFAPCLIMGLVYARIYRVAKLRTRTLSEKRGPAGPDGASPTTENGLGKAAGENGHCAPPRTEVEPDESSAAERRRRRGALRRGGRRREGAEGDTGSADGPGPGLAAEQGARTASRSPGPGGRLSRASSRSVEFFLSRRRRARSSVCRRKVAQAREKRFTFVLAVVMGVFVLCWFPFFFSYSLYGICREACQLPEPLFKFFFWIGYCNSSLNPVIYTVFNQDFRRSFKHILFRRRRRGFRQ
T3 sequence (P19328 whole entry): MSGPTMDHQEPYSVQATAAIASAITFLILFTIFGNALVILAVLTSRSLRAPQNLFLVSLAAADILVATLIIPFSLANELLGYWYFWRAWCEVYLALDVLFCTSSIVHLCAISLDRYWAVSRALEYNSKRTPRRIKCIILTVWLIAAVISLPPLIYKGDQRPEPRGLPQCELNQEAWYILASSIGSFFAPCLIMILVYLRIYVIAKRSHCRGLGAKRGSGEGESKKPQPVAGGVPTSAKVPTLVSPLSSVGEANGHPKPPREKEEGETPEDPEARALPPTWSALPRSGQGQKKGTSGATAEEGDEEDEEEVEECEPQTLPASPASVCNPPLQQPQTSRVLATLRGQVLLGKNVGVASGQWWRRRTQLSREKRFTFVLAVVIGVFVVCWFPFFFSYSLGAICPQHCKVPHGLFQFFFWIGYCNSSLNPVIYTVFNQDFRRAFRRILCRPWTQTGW
T3 sequence (P22909 whole entry): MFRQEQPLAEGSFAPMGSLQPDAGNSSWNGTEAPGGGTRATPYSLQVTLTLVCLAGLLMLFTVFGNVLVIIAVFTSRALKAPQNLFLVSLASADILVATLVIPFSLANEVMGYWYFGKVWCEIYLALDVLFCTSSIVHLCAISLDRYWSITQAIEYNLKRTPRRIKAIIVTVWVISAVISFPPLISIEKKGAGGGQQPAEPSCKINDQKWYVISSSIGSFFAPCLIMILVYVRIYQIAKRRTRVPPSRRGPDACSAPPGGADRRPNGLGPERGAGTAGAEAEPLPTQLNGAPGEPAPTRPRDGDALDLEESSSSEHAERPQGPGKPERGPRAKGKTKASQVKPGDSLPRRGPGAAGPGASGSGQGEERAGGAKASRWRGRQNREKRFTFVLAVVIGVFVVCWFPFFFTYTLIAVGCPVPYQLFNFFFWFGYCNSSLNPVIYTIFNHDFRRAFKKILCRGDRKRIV

[6] = molecular target: T4, Alpha-2A adrenergic receptor (Homo sapiens, UniProt P08913); assay: Binding affinity for human alpha-2 adrenergic receptor expressed in CHO cell; format: cell-based
T4 sequence (P08913 whole entry): T1 sequence (whole entry)

Sequence of Norepinephrine transporter (Q9WTR4 whole entry): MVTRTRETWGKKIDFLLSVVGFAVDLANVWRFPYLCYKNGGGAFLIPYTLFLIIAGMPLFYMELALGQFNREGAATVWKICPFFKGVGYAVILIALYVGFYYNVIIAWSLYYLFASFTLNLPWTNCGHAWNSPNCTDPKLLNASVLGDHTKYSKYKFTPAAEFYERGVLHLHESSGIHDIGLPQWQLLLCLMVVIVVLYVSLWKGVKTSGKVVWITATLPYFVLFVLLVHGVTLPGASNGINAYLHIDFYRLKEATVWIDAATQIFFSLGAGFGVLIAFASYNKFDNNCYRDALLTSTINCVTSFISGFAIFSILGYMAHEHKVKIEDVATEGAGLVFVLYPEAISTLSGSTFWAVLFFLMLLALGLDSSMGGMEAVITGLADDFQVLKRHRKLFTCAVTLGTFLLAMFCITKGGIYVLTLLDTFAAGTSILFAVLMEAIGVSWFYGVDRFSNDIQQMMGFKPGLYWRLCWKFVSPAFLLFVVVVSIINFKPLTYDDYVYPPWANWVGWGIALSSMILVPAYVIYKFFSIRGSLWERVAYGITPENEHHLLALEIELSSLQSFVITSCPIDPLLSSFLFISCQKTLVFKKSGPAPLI
Sequence of Sodium-dependent serotonin transporter (P31652 whole entry): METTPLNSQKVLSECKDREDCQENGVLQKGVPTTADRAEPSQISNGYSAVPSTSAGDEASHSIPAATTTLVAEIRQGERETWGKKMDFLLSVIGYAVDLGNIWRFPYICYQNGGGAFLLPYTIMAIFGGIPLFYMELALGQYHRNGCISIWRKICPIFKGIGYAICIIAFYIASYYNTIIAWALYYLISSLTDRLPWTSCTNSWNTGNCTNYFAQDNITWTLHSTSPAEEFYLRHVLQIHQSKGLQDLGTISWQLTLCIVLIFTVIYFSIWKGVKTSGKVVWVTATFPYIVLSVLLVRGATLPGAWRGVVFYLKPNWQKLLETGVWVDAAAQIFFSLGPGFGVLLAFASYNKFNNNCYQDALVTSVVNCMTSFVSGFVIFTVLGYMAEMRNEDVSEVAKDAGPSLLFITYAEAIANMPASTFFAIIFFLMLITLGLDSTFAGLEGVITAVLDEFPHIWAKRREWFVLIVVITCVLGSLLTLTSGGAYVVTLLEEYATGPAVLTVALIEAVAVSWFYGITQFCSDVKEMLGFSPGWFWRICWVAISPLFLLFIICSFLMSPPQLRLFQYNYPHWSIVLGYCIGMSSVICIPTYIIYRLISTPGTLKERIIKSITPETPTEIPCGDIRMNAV

Row | Structure (SMILES) | pKB [1] | Ki [2] [nM] | Ki [3] [nM] | Log Ki [4] | Log Ki [5] | Ki [6] [nM]
1 | C1=NC[C@H](C[C@]23CCc4ccccc4C2C3)N1 (stereo partly drawn) | 6.8 | 794 | 50.1 | -5.9 | -7.3 | 63.1
2 | C1=NCC(CC2Cc3ccccc3C2)N1 (stereo not drawn) | 8.1 | 39.8 | 63.1 | -6.3 | -8.7 | 3.98
3 | CCC1(c2c[nH]cn2)Cc2ccccc2C1 [ATIPAMEZOLE] | 8.9 | – | – | -5.7 | – | –
4 | Clc1cccc2c1C=C(CC1CN=CN1)CC2 (stereo not drawn) | 7.6 | 50.1 | 20 | -6.4 | -7.6 | 31.6
5 | C1=NCC(CC2=Cc3ccccc3CC2)N1 (stereo not drawn) | 6.6 | 50.1 | 39.8 | -6.4 | -7 | 100
6 | Fc1cccc2c1C=C(CC1CN=CN1)CC2 (stereo not drawn) | 6.8 | 126 | 79.4 | -6.3 | -7.4 | 39.8
7 | C1=NC[C@]2(CC[C@@H]3Cc4ccccc4C[C@H]3C2)N1 (relative stereo) | 8.2 | 200 | 15.8 | -6.1 | -8 | 1.26
8 | C1=NCC(Cc2cc3ccccc3o2)N1 (stereo not drawn) | 6.9 | 63.1 | 1000 | -5.6 | -7.9 | 20
9 | C1=NCC(CC2=Cc3ccccc3C2)N1 (stereo not drawn) | – | 31.6 | 79.4 | -5.9 | -7.8 | –
10 | NC1=NC(CC2=Cc3ccccc3CC2)CN1 (stereo not drawn) | – | 79.4 | 39.8 | -7.2 | -6.5 | –
11 | Fc1ccc2c(c1)C=C(CC1CN=CN1)CC2 (stereo not drawn) | 6.7 | 50.1 | 1.58 | -6.6 | -6.7 | 158
12 | CN[C@H](CC(C)C)C(=O)N[C@H]1C(=O)N[C@@H](CC(N)=O)C(=O)N[C@H]2C(=O)N[C@H]3C(=O)N[C@H](C(=O)N[C@H](C(=O)O)c4cc(O)cc(O)c4-c4cc3ccc4O)[C@H](O)c3ccc(c(Cl)c3)Oc3cc2cc(c3O[C@@H]2O[C@H](CO)[C@@H](O)[C@H](O)[C@H]2O[C@H]2C[C@](C)(N)[C@H](O)[C@H](C)O2)Oc2ccc(cc2Cl)[C@H]1O [VANCOMYCIN] | 6.7 | 15.8 | 50.1 | -6 | -6.9 | –
13 | C1=NC(CC2CCc3ccccc3O2)CN1 (stereo not drawn) | – | 794 | 501 | -6.5 | -7.3 | –
14 | CC1(C)CC(CC2CN=CN2)=Cc2ccccc21 (stereo not drawn) | – | 39.8 | > 10000 | -6.1 | -6 | –
15 | C1=NC[C@@]2(CC[C@@H]3Cc4ccccc4C[C@H]3C2)N1 (relative stereo) | – | > 1000 | 25.1 | -6.2 | -6.1 | –
16 | C1=NCC(CC2CCc3ccccc3C2)N1 (stereo not drawn) | – | 100 | 10 | -6.1 | -7.8 | –
17 | Cc1cc2c(cc1C)CC(CC1CN=CN1)C2 (stereo not drawn) | – | 25.1 | 20 | -6.7 | -7.6 | –
18 | Cc1ccc2c(c1)C=C(CC1CN=C(N)O1)CC2 (stereo not drawn) | – | > 1000 | 251 | -6.6 | -5.8 | –
19 | C1=NC[C@@H](C2CC23Cc2ccccc2C3)N1 (stereo partly drawn) | – | 316 | 398 | -5.2 | -7.1 | –
20 | C1=NC[C@H](C2CC23Cc2ccccc2C3)N1 (stereo partly drawn) | – | 31.6 | 50.1 | -6.9 | -9.1 | –
21 | CCC1(c2cnc[nH]2)Cc2ccccc2C1 [ATIPAMEZOLE] | – | > 10000 | > 3160 | – | – | 3.16
22 | C[C@@]1(C[C@@H]2CN=CN2)CCc2ccccc2C1 | – | 200 | 10 | -6 | -7.1 | –
23 | CNCCC(Oc1ccc(C(F)(F)F)cc1)c1ccccc1 (stereo not drawn) | 7.4 | – | – | – | – | –

Reference: ChEMBL document CHEMBL1134363 (J Med Chem, 2001)
